Test results reported in ChEMBL document CHEMBL1138530 (Antimicrob Agents Chemother, 2007).
In brackets after ≈: the same amount, converted by molar mass.

Columns and labels:
[1] = system: Human immunodeficiency virus 1; assay: Antiviral activity against HIV1 assessed as inhibition of release of CA/p24 from CA-SP1/p25 at 37.8 nM by MAGI assay; format: functional; conditions: Human immunodeficiency virus 1, MAGI
[2] = system: Homo sapiens; assay: Toxicity in HIV1 infected human assessed as incidence of adverse effect at 75 to 250 mg, po; format: organism-based; conditions: in vivo
Outline: (§1)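 Safety monitoring of HIV-infected adults given a single oral dose or placebo (randomized, double-blind, six per cohort), followed to day 24 for adverse events, serious adverse events and deaths.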

[3] = system: Homo sapiens; assay: Effect of CD4 cell count in HIV1 infected human at 75 mg, po after 10 days; format: functional
Outline: (§2)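 CD4 cell count change from baseline 10 days after a single oral dose in HIV-infected adults (baseline CD4 >200 cells/mm3), six per cohort, placebo-controlled double-blind design; tested by dose and over time.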

[4] = system: Homo sapiens; assay: Effect of CD4 cell count in HIV1 infected human at 150 mg, po after 10 days; format: functional; outline: as §2
[5] = system: Homo sapiens; assay: Effect of CD4 cell count in HIV1 infected human at 250 mg, po after 10 days; format: functional; outline: as §2
[6] = system: Human immunodeficiency virus 1; assay: Antiviral activity against HIV1 infected in human assessed as logarithmic reduction in HIV RNA copies at 75 mg, po relative to baseline; format: functional
Outline: (§3)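 Randomized, double-blind, placebo-controlled single oral dose in HIV-infected adults (CD4 >200 cells/mm3, viral load 5,000–250,000 copies/ml, off therapy ≥4 weeks), six per cohort. Plasma HIV RNA at screening, predose, 6–48 h and days 3–24; maximum observed log10 drop from baseline per patient, averaged by dose, compared by ANOVA.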

[7] = system: Human immunodeficiency virus 1; assay: Antiviral activity against HIV1 infected in human assessed as logarithmic reduction in HIV RNA copies at 150 mg, po relative to baseline; format: functional; outline: as §3
[8] = system: Human immunodeficiency virus 1; assay: Antiviral activity against HIV1 infected in human assessed as logarithmic reduction in HIV RNA copies at 250 mg, po relative to baseline; format: functional; outline: as §3
[9] = system: Homo sapiens; assay: Distributional clearance in HIV1 infected human at 75 mg, po; format: ADME, organism-based; conditions: in vivo
Outline: (§4)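 Single oral dose to HIV-infected adults, six per cohort; plasma sampled 0–48 h and days 3–24. Heparinized plasma, internal-standard spiked, acetonitrile-precipitated, assayed by reverse-phase LC-MS/MS (MRM 583.3→455.2); ranges 20.0–16,000 ng/ml (75 mg) or 100–60,000 ng/ml (150, 250 mg). Oral two-compartment linear model with absorption lag fit by maximum likelihood then Bayesian estimation.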

[10] = system: Homo sapiens; assay: Distributional clearance in HIV1 infected human at 150 mg, po; format: ADME, organism-based; conditions: in vivo; outline: as §4
[11] = system: Homo sapiens; assay: Distributional clearance in HIV1 infected human at 250 mg, po; format: ADME, organism-based; conditions: in vivo; outline: as §4
[12] = Apparent oral clearance in HIV1 infected human at 75 mg, po; format: ADME, organism-based; conditions: in vivo; outline: as §4
[13] = Apparent oral clearance in HIV1 infected human at 150 mg, po; format: ADME, organism-based; conditions: in vivo; outline: as §4
[14] = Apparent oral clearance in HIV1 infected human at 250 mg, po; format: ADME, organism-based; conditions: in vivo; outline: as §4
[15] = system: Homo sapiens; assay: Tlag in HIV1 infected human at 75 mg, po; format: ADME, organism-based; conditions: in vivo; outline: as §4
[16] = system: Homo sapiens; assay: Tlag in HIV1 infected human at 150 mg, po; format: ADME, organism-based; conditions: in vivo; outline: as §4
[17] = system: Homo sapiens; assay: Tlag in HIV1 infected human at 250 mg, po; format: ADME, organism-based; conditions: in vivo; outline: as §4
[18] = Half life in HIV1 infected human at 75 mg, po; format: ADME, organism-based; conditions: in vivo; outline: as §4
[19] = Half life in HIV1 infected human at 150 mg, po; format: ADME, organism-based; conditions: in vivo; outline: as §4
[20] = Half life in HIV1 infected human at 250 mg, po; format: ADME, organism-based; conditions: in vivo; outline: as §4
[21] = system: Human immunodeficiency virus 1; assay: Antiviral activity against HIV1 infected in human assessed as death rate constant of uninfected CD4 cells at 75 mg, po; format: functional
Outline: (§5)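 Randomized, double-blind, placebo-controlled trial in HIV-infected adults (CD4 >200 cells/mm3, plasma viral load 5,000–250,000 copies/ml, off antiretrovirals ≥4 weeks), six per cohort, single oral dose. Plasma drug levels measured by LC-MS/MS; HIV RNA sampled to day 24. Parameters from a viral-dynamic model (Hill-type inhibition of new CD4 infection) fit per subject by maximum likelihood then Bayesian estimation; reported as mean (%CV).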

[22] = system: Human immunodeficiency virus 1; assay: Antiviral activity against HIV1 infected in human assessed as death rate constant of uninfected CD4 cells at 150 mg, po; format: functional; outline: as §5
[23] = system: Human immunodeficiency virus 1; assay: Antiviral activity against HIV1 infected in human assessed as death rate constant of uninfected CD4 cells at 250 mg, po; format: functional; outline: as §5
[24] = system: Human immunodeficiency virus 1; assay: Antiviral activity against HIV1 infected in human assessed as rate at which virus infects CD4 cells at 75 mg, po; format: functional
Outline: (§6)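 Randomized, double-blind, placebo-controlled trial; HIV-infected adults (CD4 >200 cells/mm3, plasma viral load 5,000–250,000 copies/ml, no antiretrovirals ≥4 weeks), six per cohort, single oral dose. Plasma HIV RNA sampled predose through day 24. Viral-dynamic model (uninfected/infected CD4, virus; Hill-type inhibition of new infection by plasma concentration) fit by maximum likelihood then Bayesian estimation, pharmacokinetic parameters held fixed.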

[25] = system: Human immunodeficiency virus 1; assay: Antiviral activity against HIV1 infected in human assessed as rate at which virus infects CD4 cells at 150 mg, po; format: functional; outline: as §6
[26] = system: Human immunodeficiency virus 1; assay: Antiviral activity against HIV1 infected in human assessed as rate at which virus infects CD4 cells at 250 mg, po; format: functional; outline: as §6
[27] = system: Human immunodeficiency virus 1; assay: Antiviral activity against HIV1 infected in human assessed as death rate constant of infected CD4 cells at 75 mg, po; format: functional; outline: as §5
[28] = system: Human immunodeficiency virus 1; assay: Antiviral activity against HIV1 infected in human assessed as death rate constant of infected CD4 cells at 150 mg, po; format: functional; outline: as §5
[29] = system: Human immunodeficiency virus 1; assay: Antiviral activity against HIV1 infected in human assessed as death rate constant of infected CD4 cells at 250 mg, po; format: functional; outline: as §5
[30] = system: Human immunodeficiency virus 1; assay: Antiviral activity against HIV1 infected in human assessed as clearance rate of virions at 75 mg, po; format: functional; outline: as §6
[31] = system: Human immunodeficiency virus 1; assay: Antiviral activity against HIV1 infected in human assessed as clearance rate of virions at 150 mg, po; format: functional; outline: as §6
[32] = system: Human immunodeficiency virus 1; assay: Antiviral activity against HIV1 infected in human assessed as clearance rate of virions at 250 mg, po; format: functional; outline: as §6
[33] = system: Human immunodeficiency virus 1; assay: Antiviral activity against HIV1 infected in human assessed as number of new virions produced by infected CD4 cell at 75 mg, po; format: functional; outline: as §6
[34] = system: Human immunodeficiency virus 1; assay: Antiviral activity against HIV1 infected in human assessed as number of new virions produced by infected CD4 cell at 150 mg, po; format: functional; outline: as §6
[35] = system: Human immunodeficiency virus 1; assay: Antiviral activity against HIV1 infected in human assessed as number of new virions produced by infected CD4 cells at 250 mg, po; format: functional; outline: as §6
[36] = system: Human immunodeficiency virus 1; assay: Antiviral activity against HIV1 infected in human assessed as inhibition of viral replication at 75 mg, po; format: functional, organism-based; outline: as §6
[37] = system: Human immunodeficiency virus 1; assay: Antiviral activity against HIV1 infected in human assessed as inhibition of viral replication at 150 mg, po; format: functional, organism-based; outline: as §6
[38] = system: Human immunodeficiency virus 1; assay: Antiviral activity against HIV1 infected in human assessed as inhibition of viral replication at 250 mg, po; format: functional, organism-based; outline: as §6
[39] = system: Human immunodeficiency virus 1; assay: Antiviral activity against HIV1 infected in human assessed as maximum rate of viral replication measured as logarithmic viral copies at 75 mg, po; format: functional; outline: as §6
[40] = system: Human immunodeficiency virus 1; assay: Antiviral activity against HIV1 infected in human assessed as maximum rate of viral replication measured as logarithmic viral copies at 150 mg, po; format: functional; outline: as §6
[41] = system: Human immunodeficiency virus 1; assay: Antiviral activity against HIV1 infected in human assessed as maximum rate of viral replication measured as logarithmic viral copies at 250 mg, po; format: functional; outline: as §6
[42] = system: Human immunodeficiency virus 1; assay: Antiviral activity against HIV1 infected in human assessed as growth/production of uninfected CD4 cells at 75 mg, po; format: functional; outline: as §6
[43] = system: Human immunodeficiency virus 1; assay: Antiviral activity against HIV1 infected in human assessed as growth/production of uninfected CD4 cells at 150 mg, po; format: functional; outline: as §6
[44] = system: Human immunodeficiency virus 1; assay: Antiviral activity against HIV1 infected in human assessed as growth/production of uninfected CD4 cells at 250 mg, po; format: functional; outline: as §6
[45] = Half life in po dosed human; format: ADME, organism-based; conditions: in vivo
[46] = system: Homo sapiens; assay: Toxicity in HIV1 infected human assessed as mortality at 75 to 250 mg, po; format: organism-based; conditions: in vivo; outline: as §1
[47] = system: Plasma; assay: Stability in human plasma; format: ADME, cell-free

C=C(C)[C@@H]1CC[C@]2(C(=O)O)CC[C@]3(C)[C@H](CC[C@@H]4[C@@]5(C)CC[C@H](OC(=O)CC(C)(C)C(=O)O)C(C)(C)[C@@H]5CC[C@]43C)[C@@H]12 [BEVIRIMAT]
inhibition at 0.0378 µM [1]: 90%
Activity [2]: Non-toxic
Activity [3]: -15
Activity [4]: 121
Activity [5]: 104
Activity [6]: -0.14 mL⁻¹
Activity [7]: -0.47 mL⁻¹
Activity [8]: -0.46 mL⁻¹
CLd [9]: 0.48 L/h
CLd [10]: 0.48 L/h
CLd [11]: 0.45 L/h
CL/F [12]: 2.83 mL/min
CL/F [13]: 2.67 mL/min
CL/F [14]: 2.83 mL/min
Tlag [15]: 0.18 h
Tlag [16]: 0.2 h
Tlag [17]: 0.15 h
half-life [18]: 63.9 h
half-life [19]: 55.1 h
half-life [20]: 62.1 h
Activity [21]: 0.0031 h⁻¹
Activity [22]: 0.0012 h⁻¹
Activity [23]: 0.0016 h⁻¹
Activity [24]: 0.14 h⁻¹
Activity [25]: 0.028 h⁻¹
Activity [26]: 0.0349 h⁻¹
Activity [27]: 0.013 h⁻¹
Activity [28]: 0.017 h⁻¹
Activity [29]: 0.007 h⁻¹
Activity [30]: 0.008 h⁻¹
Activity [31]: 0.071 h⁻¹
Activity [32]: 0.024 h⁻¹
Activity [33]: 137.8
Activity [34]: 126
Activity [35]: 80.2
EC50 [36]: 1.19 ng/mL (≈ 2.03 nM)
EC50 [37]: 0.35 ng/mL (≈ 0.598 nM)
EC50 [38]: 0.55 ng/mL (≈ 0.94 nM)
Activity [39]: 5.13 mL⁻¹
Activity [40]: 4.59 mL⁻¹
Activity [41]: 4.46 mL⁻¹
Activity [42]: 320.7 mL/h
Activity [43]: 1340 mL/h
Activity [44]: 1856.6 mL/h
half-life [45]: 55 h
Activity [46]: Non-toxic
Stability [47]: 95 days
